Compound activity as filed in PubChem.
Shown are actives, neighbours in structure and some others; about 2.4% of the full set was active somewhere.
Myeloid diff 2: promotes myeloid progenitor differentiation. ER-HoxA9 myeloid progenitors, lysozyme-GFP differentiation, flow cytometry. calls only at 10 µM. 360,000 compounds, 1% hits. AID 624256;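 active = normalized GFP-positive differentiation at or above the plate's own cutoff, the solvent-only control mean plus 3 SD; inconclusive = no clear call, values can overlap the other calls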;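 also: cells exposed to compound for four days before flow analysis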
CendR NRP1 mod: alters CendR peptide binding to human NRP-1; O14786; FAM-RPARPAR peptide binding to NRP-1, fluorescence polarization; inhibition, % at 25 µM; 360,000 compounds, 0.85% hits; AID 602438;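 active = inhibition or corrected inhibition above about 18%, plus a signal ratio from 0.5 to 1.5, limit read from the data, passing the limit was not always enough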
DAGLB inhibitor: blocks human DAGLB lipase activity; 340,000 compounds, 0.059% hits; AID 504411; inhibition, % at 5.17 µM; HEK293T DAGLB membrane lysate, EnzChek fluorogenic substrate; in the data active = inhibition above about 34%
MIN6 prolif: MIN6 beta-cell proliferation induction. MIN6 cells proliferation, ATPlite luminescence, 48 h; cells starved in 0.2% serum; 100% = growth in 10% serum. proliferation, % at 10 µM. 330,000 compounds, 0.29% hits. AID 2380;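 active = compounds whose signal lies at least 3.5 SD above the mean of all wells on their plate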
MT1-MMP act inh: MT1-MMP (human) activation inhibition; P50281; HT1080 RFP-PRO-GFP cells, GFP/RFP ratio fluorescence, overnight; percent of plate control window, DMSO zero; GFP/RFP ratio change, % at 20 µM; 360,000 compounds, 0.061% hits;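 active = GFP/RFP ratio change of at least 30% with cell ATP level not reduced by more than half and red fluorescence within 50% of control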
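Material: RFP-PRO-GFP reporter HT1080 cells. Dosing: single-point 20 µM compound, 1% DMSO. Controls: DMSO and RFP-L50D-GFP cell wells. Timing: cells overnight before dosing, compound overnight, 37 °C, 5% CO2. Measure: GFP/RFP fluorescence ratio.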
SENP1 FRET inh: blocks the human SENP1 SUMO protease catalytic domain. AID 624204. recombinant SENP1 catalytic domain, CyPet-SUMO1-YPet FRET cleavage. inhibition, % at 10 µM. 360,000 compounds, 0.21% hits. Q9P0U3;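 active = inhibition at least 30% at 10 µM, raw YFP signal under a set limit, fluorescence ratio 0.5 to 1.5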
Target sequence (Q9P0U3 419-644 limits assumed): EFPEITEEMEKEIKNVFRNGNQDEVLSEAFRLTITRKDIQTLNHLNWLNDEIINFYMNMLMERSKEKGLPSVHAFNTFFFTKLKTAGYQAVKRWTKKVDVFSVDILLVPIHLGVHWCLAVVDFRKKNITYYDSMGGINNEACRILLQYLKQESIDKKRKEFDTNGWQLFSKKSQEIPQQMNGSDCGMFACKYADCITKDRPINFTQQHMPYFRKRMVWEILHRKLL
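Test system: hSENP1 catalytic domain, recombinant; Amount: 20 pM final SENP1 enzyme; Medium: Tris pH 8 buffer plus EDTA, NaCl, BME, BSA, NP40, catalase; Schedule: 50 min enzyme reaction, room temperature, light-protected; Technique: FRET fluorescence in CFP and YFP emission channels; Controls: no-enzyme wells low, DMSO-plus-enzyme wells high control.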
Myeloid diff CP1: promotes myeloid progenitor differentiation. shares compounds with Myeloid diff 2. 2,300 compounds, 2% hits. AID 651706. calls only. ER-HoxA9 myeloid progenitors, GFP/Mac1 double-positive flow;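 active = share of green or green-and-red cells above 9 and 9% in run 1 or 4 and 3% in run 2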
GFP autofluor: counter-screen for myeloid differentiation promoters: compound fluorescence; shares compounds with Myeloid diff 2; ER-HoxA9 myeloid progenitors, no estrogen, GFP autofluorescence flow cytometry; vehicle wells 0%, positive control 100%; 2,300 compounds, 7.4% hits; fluorescence response, % (no concentration beside the values);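 active = over 5% cells positive for green fluorescent reporter, or over 2% positive for both it and APC stain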
MT1-MMP conf: blocks activation of human MT1-MMP in validation testing; shares compounds with MT1-MMP act inh; HT1080 RFP-PRO-GFP cells, GFP and RFP fluorescence ratio, overnight; inhibition, % at 20 µM; 200 compounds, 10% hits; AID 652235;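 active = inhibition of at least 50% in the primary cell screen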
Numbers stand for hits; n = inactive; u = inconclusive; x = no result given; + = active, no number.

SMILES	Myeloid diff 2	CendR NRP1 mod	DAGLB inhibitor	MIN6 prolif	MT1-MMP act inh	SENP1 FRET inh	MT1-MMP conf	others
C=CCN1C(=O)/C(=C/c2cccs2)C(=O)NC1=S	n	n	n	x	34.8	n	n
O=C(CF)NC(Nc1cccc2cccnc12)C(Cl)(Cl)Cl (stereo unspecified)	n	n	n	n	49.5	n	n
CCOC(=O)C(C)Oc1cc(C)cc2oc(=O)c3c(c12)CCCC3 (stereo unspecified)	n	n	n	n	n	n	x	Myeloid diff CP1=n;GFP autofluor=n
FC(F)(F)c1cccc(NC2=NCCS2)c1	n	n	n	x	n	n	x
COC(=O)C1=C(c2ccc(OC(F)(F)F)cc2)C[C@@H]2CC[C@H]1N2C(=O)NCCc1ccccc1	n	n	n	n	31.3	n	n
CC[n+]1c(/C=C/C=C/c2ccc(N(C)C)cc2)sc2ccccc21	u	n	n	n	n	n	x
Cc1ccc(OCC(=O)Nc2ccc(Cl)cc2C(=O)c2ccccc2)cc1	n	n	n	n	n	n	x
CC(C)CCOC(=O)c1c(N)n(CC2CCCO2)c2nc3ccccc3nc12 (stereo unspecified)	n	n	n	n	n	n	x
COc1cc2c(cc1OC)-c1c3c(cc4c1[C@@H](C2)N(C)CC4)OCO3	n	n	n	n	33.1	n	n
CC[n+]1c(/C=C/N(C)c2ccccc2)sc2ccc(Cl)cc21	n	n	n	n	51.5	n	n
O=C(CCC(=O)N1CC2C[C@@H](C1)Cn1c2cccc1=O)NCCc1ccccc1F	n	n	n	n	n	n	x	Myeloid diff CP1=n;GFP autofluor=n
CCCCCn1c(=O)c(C(=O)Nc2ccccc2Cl)c(O)c2ccccc21	+	n	n	n	n	n	x	Myeloid diff CP1=n;GFP autofluor=n
CC(C)CCn1c(=O)c(C(=O)Nc2ccccc2S(N)(=O)=O)c(O)c2ccccc21	n	n	n	n	n	n	x	Myeloid diff CP1=n;GFP autofluor=8.6
CC(C)OC(=O)c1c(N)n(CC2CCCO2)c2nc3ccccc3nc12 (stereo unspecified)	n	n	n	n	36.8	n	n
CCC(=NCCCn1ccnc1)c1c(O)n(Cc2ccccc2)c(=O)[nH]c1=O	n	n	n	n	n	n	x
CCSc1cc(C2C(C#N)=C(N)Oc3n[nH]c(C)c32)c(C)o1 (stereo unspecified)	n	n	n	n	n	n	x
CCOc1ccc2nc(N=Nc3c(O)[nH]c(=S)[nH]c3=O)sc2c1	n	n	n	n	58.5	n	n
O=C(NCC(c1cccnc1)N1CCN(c2ccc(F)cc2)CC1)Oc1ccccc1 (stereo unspecified)	n	n	n	n	n	n	x	Myeloid diff CP1=n;GFP autofluor=n
